From ChEMBL document CHEMBL1145888, “Prazosin-related compounds. Effect of transforming the piperazinylquinazoline moiety into an aminomethyltetrahydroacridine system on the affinity for alpha1-adrenoreceptors” (J Med Chem, 2003)

Columns and labels:
[1] = target: T1, Alpha-1A adrenergic receptor (Rattus norvegicus) (UniProt P43140); details: Vas deferens
T1 sequence (whole entry): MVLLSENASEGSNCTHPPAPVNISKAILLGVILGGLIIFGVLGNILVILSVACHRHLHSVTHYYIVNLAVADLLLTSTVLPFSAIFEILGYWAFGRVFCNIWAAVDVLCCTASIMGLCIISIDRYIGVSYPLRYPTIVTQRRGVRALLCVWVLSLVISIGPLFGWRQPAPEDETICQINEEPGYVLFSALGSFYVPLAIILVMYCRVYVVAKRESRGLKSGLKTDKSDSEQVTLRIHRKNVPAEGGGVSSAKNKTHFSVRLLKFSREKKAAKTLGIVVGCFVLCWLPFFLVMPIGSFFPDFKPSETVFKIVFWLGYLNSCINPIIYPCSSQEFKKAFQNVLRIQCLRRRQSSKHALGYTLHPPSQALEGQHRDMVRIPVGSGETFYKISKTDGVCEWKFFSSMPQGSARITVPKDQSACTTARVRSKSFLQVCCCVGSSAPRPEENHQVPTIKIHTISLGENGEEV

[2] = target: T2, Alpha-1B adrenergic receptor (Rattus norvegicus) (UniProt P15823); assay: Affinity was evaluated against Alpha-1B adrenoceptor in isolated rat spleen expressed as pKB; format: tissue-based
T2 sequence (whole entry): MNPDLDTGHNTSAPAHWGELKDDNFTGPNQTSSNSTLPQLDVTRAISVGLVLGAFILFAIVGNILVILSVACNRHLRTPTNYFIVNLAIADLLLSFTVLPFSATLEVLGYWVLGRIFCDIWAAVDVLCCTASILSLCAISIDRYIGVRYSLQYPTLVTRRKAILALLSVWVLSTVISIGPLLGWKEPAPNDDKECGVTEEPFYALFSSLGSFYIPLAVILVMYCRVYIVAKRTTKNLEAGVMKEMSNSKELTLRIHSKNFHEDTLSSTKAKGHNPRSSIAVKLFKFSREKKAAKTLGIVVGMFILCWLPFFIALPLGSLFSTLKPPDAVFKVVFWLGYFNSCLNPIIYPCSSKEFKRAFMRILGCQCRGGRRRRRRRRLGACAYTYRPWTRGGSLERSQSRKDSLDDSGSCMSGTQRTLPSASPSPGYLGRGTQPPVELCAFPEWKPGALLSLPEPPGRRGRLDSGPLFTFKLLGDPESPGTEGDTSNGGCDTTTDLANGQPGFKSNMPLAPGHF
How it was run: (§1)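 Isolated rat tissue; isometric contractions recorded via force transducer, with parallel tissues receiving no antagonist to check for sensitivity drift. A control agonist cumulative concentration-response curve was run, then antagonist equilibrated 30 min before a repeat curve. Responses were taken as % of the control maximum. pKB (±SE) was calculated by van Rossum at one concentration (0.1-10 µM range), each tested 4-5 times.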

[3] = target: T3, Alpha-1D adrenergic receptor (Rattus norvegicus) (UniProt P23944); details: Aorta
T3 sequence (whole entry): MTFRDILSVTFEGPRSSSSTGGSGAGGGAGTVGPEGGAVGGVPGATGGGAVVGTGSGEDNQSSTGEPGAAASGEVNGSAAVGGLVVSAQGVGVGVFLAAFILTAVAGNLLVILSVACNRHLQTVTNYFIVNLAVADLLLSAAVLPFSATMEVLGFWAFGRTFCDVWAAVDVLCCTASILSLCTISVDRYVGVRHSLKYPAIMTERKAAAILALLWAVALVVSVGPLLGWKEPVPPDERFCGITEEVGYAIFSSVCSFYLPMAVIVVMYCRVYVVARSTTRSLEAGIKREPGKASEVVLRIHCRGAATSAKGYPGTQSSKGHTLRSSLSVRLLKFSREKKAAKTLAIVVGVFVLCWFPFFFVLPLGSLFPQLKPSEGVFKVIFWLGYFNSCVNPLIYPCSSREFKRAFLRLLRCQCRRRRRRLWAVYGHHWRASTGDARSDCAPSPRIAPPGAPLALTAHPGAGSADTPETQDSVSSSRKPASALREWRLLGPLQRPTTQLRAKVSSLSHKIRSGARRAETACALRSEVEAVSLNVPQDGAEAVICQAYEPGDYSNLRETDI

[4] = target: T3, Alpha-1D adrenergic receptor (Rattus norvegicus); assay: Affinity was evaluated against Alpha-1D adrenergic receptor in isolated rat aorta expressed as pKB; format: tissue-based
How it was run: as §1

[5] = target: T4, Alpha-1B adrenergic receptor (Homo sapiens, UniProt P35368); assay: Binding affinity measured in CHO cells expressing human cloned Alpha-1B adrenergic receptor expressed as pKi; format: cell-based
T4 sequence (P35368 whole entry): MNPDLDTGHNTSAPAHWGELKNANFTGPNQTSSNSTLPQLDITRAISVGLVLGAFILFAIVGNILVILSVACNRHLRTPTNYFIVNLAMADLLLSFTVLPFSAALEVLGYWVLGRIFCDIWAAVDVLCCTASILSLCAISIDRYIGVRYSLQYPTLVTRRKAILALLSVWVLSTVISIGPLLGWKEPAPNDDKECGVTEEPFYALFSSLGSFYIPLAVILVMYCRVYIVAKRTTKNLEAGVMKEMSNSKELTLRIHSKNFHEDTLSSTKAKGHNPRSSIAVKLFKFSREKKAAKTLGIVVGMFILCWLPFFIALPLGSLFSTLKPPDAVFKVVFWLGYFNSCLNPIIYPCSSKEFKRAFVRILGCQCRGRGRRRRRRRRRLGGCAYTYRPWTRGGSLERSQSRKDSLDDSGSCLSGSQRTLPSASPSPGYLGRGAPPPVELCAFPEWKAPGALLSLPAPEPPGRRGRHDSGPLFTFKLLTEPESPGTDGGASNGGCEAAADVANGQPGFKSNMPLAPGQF

[6] = target: T5, Alpha-1A adrenergic receptor (Homo sapiens, UniProt P35348); assay: Binding affinity measured in CHO cells expressing human cloned Alpha-1A adrenergic receptor expressed as pKi; format: cell-based
T5 sequence (P35348 whole entry): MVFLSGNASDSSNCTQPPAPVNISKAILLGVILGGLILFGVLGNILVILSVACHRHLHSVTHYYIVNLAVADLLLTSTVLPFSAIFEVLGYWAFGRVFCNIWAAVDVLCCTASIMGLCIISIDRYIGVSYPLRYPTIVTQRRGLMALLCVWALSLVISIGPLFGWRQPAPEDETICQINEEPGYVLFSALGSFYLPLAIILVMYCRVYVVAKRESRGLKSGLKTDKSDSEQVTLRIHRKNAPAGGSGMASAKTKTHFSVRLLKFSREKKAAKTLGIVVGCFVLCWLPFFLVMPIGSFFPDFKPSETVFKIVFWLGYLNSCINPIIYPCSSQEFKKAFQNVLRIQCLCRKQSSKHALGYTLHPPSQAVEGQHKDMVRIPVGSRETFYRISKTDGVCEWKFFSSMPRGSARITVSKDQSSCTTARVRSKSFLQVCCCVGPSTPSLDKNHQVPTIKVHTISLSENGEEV

[7] = target: T6, Alpha-1D adrenergic receptor (Homo sapiens, UniProt P25100); assay: Binding affinity measured in CHO cells expressing human cloned Alpha-1D adrenergic receptor expressed as pKi; format: cell-based
T6 sequence (P25100 whole entry): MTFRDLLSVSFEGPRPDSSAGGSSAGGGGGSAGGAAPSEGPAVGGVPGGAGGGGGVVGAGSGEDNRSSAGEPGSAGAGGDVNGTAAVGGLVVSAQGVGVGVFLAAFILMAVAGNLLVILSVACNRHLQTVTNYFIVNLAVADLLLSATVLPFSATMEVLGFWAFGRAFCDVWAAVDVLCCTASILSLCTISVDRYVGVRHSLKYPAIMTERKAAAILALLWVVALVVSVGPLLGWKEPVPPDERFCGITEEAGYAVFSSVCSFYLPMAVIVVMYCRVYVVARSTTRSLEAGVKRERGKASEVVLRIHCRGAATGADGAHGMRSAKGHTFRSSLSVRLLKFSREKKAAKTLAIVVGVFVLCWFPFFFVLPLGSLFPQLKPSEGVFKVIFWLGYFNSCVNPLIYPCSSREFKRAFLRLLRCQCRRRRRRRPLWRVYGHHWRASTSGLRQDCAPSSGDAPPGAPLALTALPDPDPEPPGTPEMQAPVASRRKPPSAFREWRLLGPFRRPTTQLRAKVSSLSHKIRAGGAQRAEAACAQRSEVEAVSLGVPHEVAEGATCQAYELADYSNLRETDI

[8] = target: T2, Alpha-1B adrenergic receptor (Rattus norvegicus); assay: Affinity was evaluated against Alpha-1B adrenergic receptor in isolated rat spleen expressed as pKB; format: tissue-based
How it was run: as §1

pKB [1]	pKB [2]	pKB [3]	pKB [4]	Ki [5]	Ki [6]	Ki [7]	pKB [8]	SMILES
6.34	6.92	6.94						COc1cc2nc3c(c(N)c2cc1OC)CCCC(CNC(=O)c1ccco1)C3 (configuration not stated)
6.52		7.47		0.0123 µM	0.0955 µM	0.0158 µM	7.3	COc1cc2nc3c(c(N)c2cc1OC)CCC(CNC(=O)c1ccco1)C3 (configuration not stated)
6.26	6.82		6.11	0.0794 µM	0.158 µM	0.2 µM		COc1cc2nc3c(c(N)c2cc1OC)CC(CNC(=O)c1ccco1)C3 (configuration not stated)
5.76	6.95	6.41		0.295 µM	2.57 µM	1.15 µM		COc1cc2nc3c(c(O)c2cc1OC)CCC(CNC(=O)c1ccco1)C3 (configuration not stated)
6.67	7.19		6.63					COc1cc2nc3c(c(N)c2cc1OC)CCC(CNC(=O)c1ccccc1)C3 (configuration not stated)

Further lines, the compound ahead of its results:

SMILES	pKB [1]	pKB [2]	pKB [3]	pKB [4]	Ki [5]	Ki [6]	Ki [7]	pKB [8]
COc1cc2nc3c(c(O)c2cc1OC)CCC(CNCCOc1c(OC)cccc1OC)C3 (configuration not stated)	6.24	7.05		5.92	0.219 µM	1.7 µM	0.389 µM	
COc1cc2nc3c(c(N)c2cc1OC)CCC(CNC(=O)c1ccc(C(F)(F)F)cc1)C3 (configuration not stated)	6.08	7.2		6.67	0.00891 µM	0.0851 µM	0.0191 µM	
COc1cc2nc3c(c(N)c2cc1OC)CCC(CNCCOc1c(OC)cccc1OC)C3 (configuration not stated)	5.7	7.2	6.39		0.0398 µM	0.977 µM	0.2 µM	
COc1cc2nc3c(c(N)c2cc1OC)CCC(CNC(=O)c1cccc(C(F)(F)F)c1)C3 (configuration not stated)	7.16	7.36		7.58	0.0126 µM	0.0316 µM	0.0251 µM	
COc1cc2nc3c(c(N)c2cc1OC)CCC(CNC(=O)c1ccccc1C(F)(F)F)C3 (configuration not stated)	6.47	7.33		6.85	0.00741 µM	0.288 µM	0.0245 µM	
COc1cccc(OC)c1OCCNCC1COc2ccccc2O1 (configuration not stated)	9.48	8.2	8.85					
